Test results from PMC9069932 (RSC Advances, 2019).
Where two headings read alike, the source gives them in different places.

Tests used:
Format in all cases: cell-based, human
[1] = system: HaCaT; experiment: MTT cell viability/proliferation assay, HaCaT; conditions: read-out: HaCaT IC50
How it was run: (§1)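 Human lines grown at 37 °C, 5% CO2 with 10% FBS: U-118 MG in DMEM; T98G and HaCaT in EMEM. Seeded 1 × 10⁴ cells/well, left 24 h, then exposed 48 h to test compound at 7.81–1000 μg mL⁻¹ (eight twofold steps). MTT added at 0.5 mg mL⁻¹ final for 2 h. Formazan dissolved in DMSO, read at 492 nm against 690 nm reference. IC50 is the mean of ≥3 independent experiments.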

[2] = system: U-118 MG; experiment: MTT cell viability/proliferation assay, U-118 MG; conditions: read-out: U-118 MG IC50
How it was run: as §1

[3] = system: T98G; experiment: MTT cell viability/proliferation assay, T98G; conditions: read-out: T98G IC50
How it was run: as §1

[4] = system: T98G cells; experiment: Colony formation; conditions: for clonogenic survival compared to control cells: 20 μM; for reduction of cancer cell clonogenic potential: 50 μM
How it was run: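 T98G cells seeded at 500 per well and allowed to adhere 24 h. Exposed to test compound at 2–100 μM in triplicate; after 24 h switched to compound-free medium, 7 days total. Colonies (≥50 cells) methanol-fixed, stained with 1% gentian violet and counted by light microscopy.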

[5] = MTT, 48 hours, glioblastoma multiforme cell line

Compound	IC50 ([1]; MTT, 48 hours, referential healthy cells) [µM]	IC50 [2, 5] [µM]	IC50 [3, 5] [µM]	IC50 ([1]; Homo sapiens, HaCaT, 48 h) [µM]	IC50 ([2]; Homo sapiens, U-118-MG, 48 h) [µM]	IC50 ([3]; Homo sapiens, T98G, 48 h) [µM]	clonogenic survival compared to control cells [4] [%]	reduction of cancer cell clonogenic potential [4] [%]
Diethyl (1-(phenylamino)-2-(2,3,5,6-tetrafluoro-4-(m-tolylthio)phenyl)ethyl)phosphonate [Compound 2b]	26.5 ± 4.7	37.9 ± 2.5	14.5 ± 3.3					
CCOP(=O)(OCC)C(Cc1c(F)c(F)c(Oc2ccc(Cl)cc2)c(F)c1F)Nc1ccccc1 (stereo not shown) [Compound 2r, Diethyl (2-(4-(4-chlorophenoxy)-2,3,5,6-tetrafluorophenyl)-1-(phenylamino)ethyl)phosphonate]				48.4 ± 7.4	79.2 ± 6.4	70.3 ± 8.3		
CCOP(=O)(OCC)C(Cc1c(F)c(F)c(SCC(NC(C)=O)C(=O)OC)c(F)c1F)Nc1ccccc1 (stereo not shown) [Compound 2j, Methyl 2-acetamido-3-((4-(2-(diethoxyphosphoryl)-2-(phenylamino)ethyl)-2,3,5,6-tetrafluorophenyl)thio)propanoate]				> 100	> 100	82.7 ± 15.7		
O=c1[nH]c(=O)n([C@H]2C[C@H](O)[C@@H](CO)O2)cc1F [Compound 5-FdU, 5-fluoro-2′-deoxyuridine, reference compound]				4.42 ± 1.1	23.4 ± 1.6	5.57 ± 0.9		
CCOP(=O)(OCC)C(Cc1c(F)c(F)c(Sc2cccc(OC)c2)c(F)c1F)Nc1ccccc1 (stereo not shown) [Compound 2e, Diethyl (1-(phenylamino)-2-(2,3,5,6-tetrafluoro-4-((3-methoxyphenyl)thio)phenyl)ethyl)phosphonate]				10.1 ± 2.2	21.4 ± 2.7	20.4 ± 3.1	30	85
CCOP(=O)(OCC)C(Cc1c(F)c(F)c(F)c(F)c1F)Nc1ccccc1 (stereo not shown) [Compound 1a, Diethyl (2-(perfluorophenyl)-1-(phenylamino)ethyl)phosphonate]				56.8 ± 7.4	60.7 ± 8.9	40.4 ± 6.2		
CCOP(=O)(OCC)C(Cc1c(F)c(F)c(Sc2cccc(N)c2)c(F)c1F)Nc1ccccc1 (stereo not shown) [Compound 2f, Diethyl (2-(4-((3-aminophenyl)thio)-2,3,5,6-tetrafluorophenyl)-1-(phenylamino)ethyl)phosphonate]				18.2 ± 3.4	28.1 ± 3.6	25.5 ± 1.9	10	98
